Active and inactive are the calls of the source. The calls are words filed in the database; no cut-off is given here.
Assays:
Mus musculus = test: Inhibition of LDL cholesterol levels in po dosed ApoE*3-Leiden mouse plasma administered for 16 weeks; assay type: functional, organism-based
In short: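 Transgenic ApoE*3-Leiden mice on high-cholesterol Western-type diet dosed over 16 weeks; plasma PCSK9, total cholesterol, triglycerides and lipoprotein profile (VLDL, LDL) assessed at study end.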

Plasma [1] = test: Drug metabolism in Sprague-Dawley rat plasma assessed as nicotinuric acid levels at 100 mg/kg, po administered as single dose after 6 hrs by LC/MS/MS analysis; assay type: ADME, organism-based; settings: in vivo
In short: (§1)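 Single oral dose to Sprague Dawley rats; plasma collected at 0.25, 0.5, 1, 2, 4 and 6 hr; analytes in plasma quantified by LC/MS/MS.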

Liver [2] = test: Drug metabolism in Sprague-Dawley rat liver assessed as niacin formation at 300 mg/kg, qd administered through oral gavage for 7 days measured 2 hrs post last dose by LC/MS/MS analysis; assay type: ADME, organism-based; settings: in vivo, BLD = below limit of detection
[3] = Drug uptake in Sprague-Dawley rat liver at 300 mg/kg, qd administered through oral gavage for 7 days measured 2 hrs post last dose by LC/MS/MS analysis; assay type: ADME, organism-based; settings: read-out: Drug uptake
Rattus norvegicus [4] = test: Cmax in Sprague-Dawley rat assessed as nicotinuric acid at 100 mg/kg, po administered as single dose measured up to 6 hrs post dose by LC/MS/MS analysis; assay type: ADME, organism-based; design: dose 100 mg/kg, route oral; settings: in vivo; in short: as §1
Rattus norvegicus [5] = test: Cmax in portal vein cannulated Sprague-Dawley rat assessed nicotinuric acid at 30 mg/kg, po measured up to 140 mins; assay type: ADME, organism-based; design: dose 30 mg/kg, route oral; settings: in vivo
In short: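 Sprague Dawley rats surgically fitted with indwelling jugular vein and portal vein cannulas; oral dosing, then serial blood draws from both portal and jugular veins at 10, 20, 40 min and 1, 2, 4, 6 hr post dose; plasma analysed for parent and metabolites by LC/MS/MS.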

Intestine = test: Drug metabolism in Sprague-Dawley rat intestine assessed as niacin linker metabolite N-(2-aminoethyl)nicotinamide formation at 300 mg/kg, qd administered through oral gavage for 7 days measured 2 hrs post last dose by LC/MS/MS analysis; assay type: ADME, organism-based; settings: in vivo
[6] = molecular target: T1, Fatty-acid amide hydrolase 1 (Homo sapiens, UniProt O00519); test: Drug metabolism in human HepG2 cells assessed as FAAH-mediated compound hydrolysis by measuring level of EPA at 50 uM by LC/MS-MS analysis; assay type: ADME, cell-based; settings: hepg2, 50 µM, TDE = time-dependent effect
T1 sequence (O00519 whole entry): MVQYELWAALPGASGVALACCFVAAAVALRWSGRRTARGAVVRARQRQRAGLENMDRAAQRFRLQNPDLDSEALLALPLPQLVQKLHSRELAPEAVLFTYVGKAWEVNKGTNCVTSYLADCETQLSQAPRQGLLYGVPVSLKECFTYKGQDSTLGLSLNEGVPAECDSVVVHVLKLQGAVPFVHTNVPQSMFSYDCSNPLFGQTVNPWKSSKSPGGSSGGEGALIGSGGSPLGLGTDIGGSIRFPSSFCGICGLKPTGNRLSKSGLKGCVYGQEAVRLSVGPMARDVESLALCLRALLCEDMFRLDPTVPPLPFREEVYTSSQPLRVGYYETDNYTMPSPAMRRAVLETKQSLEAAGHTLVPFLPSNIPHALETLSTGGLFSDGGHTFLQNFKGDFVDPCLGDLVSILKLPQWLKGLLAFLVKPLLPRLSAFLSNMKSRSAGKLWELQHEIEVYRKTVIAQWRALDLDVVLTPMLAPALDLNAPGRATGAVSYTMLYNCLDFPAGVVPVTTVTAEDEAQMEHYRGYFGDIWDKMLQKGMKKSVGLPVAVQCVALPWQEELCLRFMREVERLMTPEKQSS

[7] = Inhibition of NFkappaB in mouse RAW264.7 cells preincubated for 2 hrs followed by LPS addition for 3 hrs by luciferase reporter gene assay relative to control; assay type: cell-based
[8] = Drug uptake in Sprague-Dawley rat muscle at 300 mg/kg, po administered for 7 days measured 4 hrs post dose on day 7; assay type: ADME, organism-based, Muscle tissue; settings: read-out: Drug uptake
In short: (§2)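 Male Sprague Dawley rats, groups of 4, dosed orally at 300 mg/kg once daily for 14 days. Animals killed on days 1, 3, 7 and 14, with plasma, brain, epididymal fat, liver and muscle taken 4 hr after dosing. Parent, salicylic acid and salicyluric acid were measured.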

Liver [9] = test: Drug uptake in Sprague-Dawley rat liver at 300 mg/kg, po administered for 14 days followed by 7 day washout cycle measured on day 21; assay type: ADME, organism-based; settings: in vivo
Rattus norvegicus [10] = test: Cmax in Sprague-Dawley rat assessed as salicylic acid at 300 mg/kg, po measured up to 24 hrs post dose; assay type: ADME, organism-based; design: dose 300 mg/kg, route oral; settings: in vivo
In short: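 Single oral dose of 300 mg/kg to Sprague Dawley rats. Plasma collected at 0, 0.5, 1, 2, 4, 8 and 24 hr. Analytes were the parent, the salicylate-linker and linker-DHA metabolites, salicylic acid and salicyluric acid; Cmax and AUClast derived.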

Liver [11] = test: Drug metabolism in Sprague-Dawley rat liver assessed as salicyluric acid formation at 300 mg/kg, po administered for 7 days measured 4 hrs post dose on day 7; assay type: ADME, organism-based; settings: in vivo; in short: as §2
Liver [12] = test: Drug metabolism in Sprague-Dawley rat liver assessed as salicylic acid formation at 300 mg/kg, po administered for 14 days followed by 7 day washout cycle measured on day 21; assay type: ADME, organism-based; settings: in vivo
Plasma [13] = test: Drug metabolism in Sprague-Dawley rat plasma assessed as salicylic acid formation at 300 mg/kg, po administered for 14 days followed by 7 day washout cycle measured on day 21; assay type: ADME, organism-based; settings: in vivo
[14] = Drug metabolism in Sprague-Dawley rat epididymal fat assessed as salicylic acid formation at 300 mg/kg, po administered for 7 days measured 4 hrs post dose on day 7; assay type: ADME, organism-based, Epididymal fat pad; settings: in vivo; in short: as §2
[15] = Drug metabolism in Sprague-Dawley rat epididymal fat assessed as salicylic acid formation at 300 mg/kg, po administered for 14 days followed by 7 day washout cycle measured on day 21; assay type: ADME, organism-based, Epididymal fat pad; settings: in vivo

## CC/C=C\C/C=C\C/C=C\C/C=C\C/C=C\CCCC(=O)NCCNC(=O)c1cccnc1
Mus musculus
  inhibition: Active
Plasma [1]
  Drug metabolism: > 200 ng/mL
Liver [2]
  Drug metabolism: BLD
[3]
  concentration at 2 h: 7.5 ng/g
Rattus norvegicus [4]
  Cmax: 1131 ng/mL
Rattus norvegicus [5]
  Cmax: 125 ng/mL
Intestine
  Drug metabolism: 23899 ng/g
[6]
  Drug metabolism: tde

## CC/C=C\C/C=C\C/C=C\C/C=C\C/C=C\C/C=C\CCC(=O)NCCNC(=O)c1ccccc1O [EDASALONEXENT]
[7]
  IC50: 25.4 µM
[8]
  concentration at 4 h: 425 ng/g
Liver [9]
  Drug uptake: Not Active
Rattus norvegicus [10]
  Cmax: 75 ng/mL
Liver [11]
  Drug metabolism: 506.48 ng/g
Liver [12]
  Drug metabolism: metabolite_notdetected
Plasma [13]
  Drug metabolism: metabolite_notdetected
[14]
  Drug metabolism: 65.03 ng/g
[15]
  Drug metabolism: metabolite_notdetected
